MrgX1 antag = blocks BAM8-22 activation of human MrgX1 receptor | 310,000 tested, 1.3% active | B-score at 10 µM | MRGX1-HEK293 calcium flux, Fluo-4, BAM8-22 antagonism; active compounds read low | Q96LB2;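 active means calcium-response B-score plate-corrected more than 3 library SD below zero, starting fluorescence within 5 deviations, no agonist response on first addition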;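 further: peak minus trough fluorescence over baseline after final BAM8-22 challenge near maximal dose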
Target sequence (Q96LB2 whole entry, looked up): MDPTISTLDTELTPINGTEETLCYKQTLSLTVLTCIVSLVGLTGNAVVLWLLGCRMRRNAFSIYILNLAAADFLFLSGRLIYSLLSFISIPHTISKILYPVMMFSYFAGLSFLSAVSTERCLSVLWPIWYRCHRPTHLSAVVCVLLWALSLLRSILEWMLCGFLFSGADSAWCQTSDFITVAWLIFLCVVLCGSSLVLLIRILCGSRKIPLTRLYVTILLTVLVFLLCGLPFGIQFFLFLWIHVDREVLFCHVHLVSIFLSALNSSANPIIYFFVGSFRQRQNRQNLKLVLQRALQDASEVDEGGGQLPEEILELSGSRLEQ
RGS4 inh = inhibitors of human RGS4. HEK293 M3R/RGS4 inducible, Fluo-4 calcium flux; active compounds read high; triggered by carbachol at its EC20. B-score at 10 µM. 310,000 tested, 0.45% active. AID 463165;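 active means B-score, a plate-corrected calcium signal, over three deviations above library mean, with baseline fluorescence within five deviations of library mean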;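 further: RGS4 expression induced by doxycycline in cells with stable M3 receptor; B-score is computed from the integrated fluorescence ratio over baseline after carbachol; higher B-score means a larger calcium signal and so more RGS4 inhibition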
Target sequence (P49798 whole entry, looked up): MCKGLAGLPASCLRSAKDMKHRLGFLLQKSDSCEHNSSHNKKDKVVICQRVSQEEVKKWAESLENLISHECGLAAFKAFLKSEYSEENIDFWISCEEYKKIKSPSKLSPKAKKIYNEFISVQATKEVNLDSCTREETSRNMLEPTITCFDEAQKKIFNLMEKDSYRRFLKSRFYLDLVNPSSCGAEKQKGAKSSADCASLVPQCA
MrgX1 ag = activates human MrgX1 receptor signaling. MrgX1-HEK293 cells, Fluo-4 calcium fluorescence, agonist mode; active compounds read high. B-score at 10 µM. 310,000 tested, 0.44% active;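 active means calcium response B-score plate-corrected fluorescence ratio at least 3 library SD, with starting fluorescence B-score inside 5 SD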
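System – MrgX1-expressing HEK293 cells · Incubation – cells plated overnight, dye loaded 0.5 h 37 °C, 0.5 h room temperature · Technique – kinetic Fluo-4 NW fluorescence of intracellular calcium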
MrgX1 allo act = human MrgX1 positive allosteric modulation, primary screen | AID 588675 | B-score at 10 µM | 310,000 tested, 0.63% active | MrgX1-HEK293, Fluo-4 calcium flux, FDSS; active compounds read high | Q96LB2;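 active means plate-corrected calcium response at least 3 library SD above typical, normal starting fluorescence, not activating the receptor alone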;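 further: compound read alongside a low EC10 to EC30 dose of BAM8-22 agonist; peak minus trough fluorescence over baseline measured at the second addition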
RGS4 act = RGS4 potentiation or activation; HEK293 M3R/inducible RGS4, carbachol calcium flux Fluo4; active compounds read low; B-score at 10 µM; 310,000 tested, 0.92% active;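 active means B-score of the integrated calcium signal more than 4 SD below the library mean, with starting fluorescence not abnormally high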;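 further: negative B-score means reduced calcium response which marks RGS4 activation or potentiation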
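Detection: kinetic calcium fluorescence imaging with Fluo4-AM dye, 2 µM / Material: HEK293 cells with stable M3R and inducible RGS4 / Schedule: recording 10 s baseline at 1 Hz, 100 s post-agonist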
MrgX1 allo conf = reconfirmed allosteric activator of human MrgX1 receptor | 1,200 tested, 13% active | MrgX1-HEK293, Fluo-4 calcium fluorescence, FDSS | activation (ratio percentage), % at 10 µM | AID 602413 | shares compounds with MrgX1 allo act;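 active means ratio at least 3 SD above the weak peptide control, stable starting fluorescence, no direct agonism earlier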;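 further: compound followed by low BAM8-22 agonist challenge near EC20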
HEK293 Ca flux = MrgX1 antagonist counter-screen hit in parental HEK293 cells | shares compounds with MrgX1 antag | Fluo-4 calcium fluorescence, FDSS | fluorescence ratio F(max-min)/F0 at 10 µM | 4,000 tested, 2% active;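 active means duplicate-averaged calcium fluorescence ratio at least three times the standard deviation of buffer wells, a nonspecific response in parental cells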
HEK293 Ca counter = activity in parental HEK293 cells without MrgX1; parental HEK293 calcium flux, Fluo-4 fluorescence ratio; active compounds read high; shares compounds with MrgX1 antag; 4,000 tested, 0.4% active; fluorescence ratio F(max-min)/F0 at 10 µM;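 active means calcium fluorescence ratio, averaged over duplicates, at least 3 SD of the buffer-well ratio, meaning a nonspecific response in receptor-free cells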;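 further: untransfected parental HEK293 lacking MrgX1 used as counterscreen for MrgX1 allosteric activators; fluorescence change taken during the second addition on a kinetic imager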
HEK293 Ca cntr2 = MrgX1 activator counter-screen hit in parental HEK293 cells | shares compounds with MrgX1 antag | Fluo-4 calcium fluorescence (FDSS); active compounds read high | fluorescence ratio F(max-min)/F0 at 10 µM | 4,000 tested, 8.7% active | AID 624115;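 active means calcium fluorescence ratio at least three times the spread of buffer wells, meaning a non-specific response in parental cells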
Of the large screens only hits and unclear results are named; the others gave an inactive call (follow-up assays come after a bar, where shown). This is a sample that favours compounds with a hit; in the whole collection about 3.5% have one here.

CC(/C=C1\SC(=S)N(NC(=O)c2ccc(C)cc2)C1=O)=C\c1ccccc1	none
COc1ccc(S(=O)(=O)/N=C2/NC(=O)/C(=C\c3ccco3)S2)cc1	none
O=C(NCCc1csc(-c2cccnc2)n1)c1cccc(Cl)c1	MrgX1 allo act 9.61 | MrgX1 allo conf inactive | HEK293 Ca flux inactive | HEK293 Ca counter inactive | HEK293 Ca cntr2 inactive
Cc1ccc(S(=O)(=O)NCCC2=CCCCC2)cc1C(N)=O	none
Cc1cccc2cc(CN(C(=O)c3cnccn3)C3CCCCC3)c(Cl)nc12	MrgX1 allo act 20 | MrgX1 allo conf inactive | HEK293 Ca flux inactive | HEK293 Ca counter inactive | HEK293 Ca cntr2 inactive
Clc1ccc(-c2csc(N/N=C/c3cccnc3)n2)c(Cl)c1	none
CCCNC(=O)CN1CCC(c2nc3ccccc3[nH]2)CC1	MrgX1 allo act 12 | MrgX1 allo conf inactive | HEK293 Ca flux inactive | HEK293 Ca counter inactive | HEK293 Ca cntr2 inactive
CCNC(=S)N(CCc1c(C)[nH]c2ccc(C)cc12)Cc1cccs1	none
COc1cccc(N/C(N)=N/c2nc(C(F)(F)F)cc(C(F)(F)F)n2)c1	MrgX1 allo act 10 | MrgX1 allo conf inactive | HEK293 Ca flux inactive | HEK293 Ca counter inactive | HEK293 Ca cntr2 inactive
O=Cc1cn(-c2ccccc2)nc1-c1ccccc1	none
COc1ccc(OCCC(=O)NCC23CC4CC(CC(C4)C2)C3)cc1	MrgX1 allo act 8.85 | MrgX1 allo conf inactive | HEK293 Ca flux inactive | HEK293 Ca counter inactive | HEK293 Ca cntr2 inactive
O=C(CN(C(=O)CNC(=O)c1cccs1)c1ccccc1)NC1CCCCC1	MrgX1 allo act 37 | MrgX1 allo conf inactive | HEK293 Ca flux inactive | HEK293 Ca counter inactive | HEK293 Ca cntr2 inactive
CCOC(=O)C1C(=O)NC(c2ccccc2)=NC1c1ccc(OC)cc1 (stereo not given)	MrgX1 allo act 12 | MrgX1 allo conf inactive | HEK293 Ca flux inactive | HEK293 Ca counter inactive | HEK293 Ca cntr2 inactive
CNc1nc(Nc2ccc(C(C)=O)cc2)nc(OC(C(F)(F)F)C(F)(F)F)n1	MrgX1 allo act 8.59 | MrgX1 allo conf inactive | HEK293 Ca flux inactive | HEK293 Ca counter inactive | HEK293 Ca cntr2 inactive
CC(C)CC(=O)Nc1nnc(S(=O)(=O)N2c3ccccc3CC2C)s1 (stereo not given)	none
COc1ccc(-c2cn3c(C)c(C(=O)N4CCCc5ccccc54)sc3n2)cc1	MrgX1 allo act 8.03 | MrgX1 allo conf inactive | HEK293 Ca flux inactive | HEK293 Ca counter inactive | HEK293 Ca cntr2 inactive
CCC(C)c1ccccc1NC(=S)NC(=O)c1ccco1 (stereo not given)	MrgX1 allo act 7.4 | MrgX1 allo conf inactive | HEK293 Ca flux inactive | HEK293 Ca counter inactive | HEK293 Ca cntr2 inactive
CCOC(=O)C(=O)N1CCC(C(=O)OCC)CC1	none
CC(C)(C)Sc1ccc([N+](=O)[O-])cc1C(=O)Nc1ccncc1	none
CCc1cc2ccc(OC)cc2nc1SCC(=O)N1CCN(C(=O)c2ccco2)CC1	MrgX1 allo act 6.58 | MrgX1 allo conf inactive | HEK293 Ca flux inactive | HEK293 Ca counter inactive | HEK293 Ca cntr2 inactive
O=C(CSc1nnc(-c2ccc(Cl)cc2)o1)N1CCOCC1	none
O=C(Nc1ccccc1)Nc1ccc(O)c2ccccc12	none
Cc1ccccc1Oc1ncnc2sccc12	MrgX1 allo act 8.4 | MrgX1 allo conf 11% | HEK293 Ca flux inactive | HEK293 Ca counter inactive | HEK293 Ca cntr2 inactive
COc1ccccc1NC(=O)c1cc(S(=O)(=O)NC2CCCC2)ccc1F	none
C[n+]1ccc(C(=O)Nc2ccccc2Cl)cc1	none
CC(C)CC(O)(c1ccccc1)C(CN1CCOCC1)c1ccccc1 (stereo not given)	none
Cc1ccc(-n2nc(-c3ccco3)cc2C(=O)O)cc1	MrgX1 allo act 25 | MrgX1 allo conf 5.6% | HEK293 Ca flux inactive | HEK293 Ca counter inactive | HEK293 Ca cntr2 inactive

Source: PubChem
